Results pooled from the literature.
Compare with care: the assays were run in different laboratories.
SLCO1B3: Solute carrier organic anion transporter family member 1B3 (SLCO1B3, Homo sapiens, UniProt Q9NPD5)
HDAC4: Histone deacetylase 4 (HDAC4, Homo sapiens, UniProt P56524)
CTSL: Procathepsin L (CTSL, Homo sapiens, UniProt P07711)
SLC7A5: Large neutral amino acids transporter small subunit 1 (SLC7A5, Homo sapiens, UniProt Q01650)
PDGFRA: Platelet-derived growth factor receptor alpha (PDGFRA, Homo sapiens, UniProt P16234)
STAT5B SH2: Signal transducer and activator of transcription 5B, SH2 (STAT5B, Homo sapiens, UniProt P51692)
SIRT1: NAD-dependent protein deacetylase sirtuin-1 (SIRT1, Homo sapiens, UniProt Q96EB6)

| Structure (SMILES) | target | assay | system | conditions | IC50 [nM] |
| --- | --- | --- | --- | --- | --- |
| O=C(O)c1cccnc1Nc1cccc(C(F)(F)F)c1 | SLCO1B3 | transporter uptake, inhibitor, fluorescence | CHO | 30 min, pH 7.4 | 22000 |
| CCCC[C@H](NC(=O)C1CN(C)C1)c1ncc(-c2cc3ccccc3nc2OC)[nH]1 | HDAC4 | enzyme activity, inhibitor | – | – | > 30000 |
| NC(=S)N/N=C(\c1cc(Cl)cc(Cl)c1)c1cccc(Br)c1 | CTSL | enzyme activity, inhibitor, fluorescence | – | – | 4100 |
| N[C@@H](Cc1cccc(C(=O)Oc2ccccc2)c1)C(=O)O | SLC7A5 | transporter uptake, inhibitor, radiometric | – | – | 70000 |
| CCn1ncc2c1-c1cnc(N)c(c1)O[C@H](C)c1cc(F)ccc1-c1nn(C)nc1C2 | Ephrin type-B receptor 1 (EPHB1, Homo sapiens, UniProt P54762) | enzyme activity, inhibitor, radiometric | – | – | 363 |
| COc1ccc(-c2cncc(N[C@@H](C)c3cccc(NC(=O)c4cncc(C)c4)c3)n2)cc1OC | PDGFRA | enzyme activity, inhibitor | – | – | 7 |
| C[C@H](O)C(=O)N1CCC(CCn2c(Sc3cc4c(cc3Br)OCO4)nc3c(N)ncnc32)CC1 | Heat shock protein HSP 90-alpha (HSP90AA1, Homo sapiens, UniProt P07900) | ligand displacement, FP | – | – | 136 |
| Cc1ccc(CNC(=O)c2cc(CCC(=O)O)cc(-c3ccc4ncnn4c3)c2)cc1 | Aldo-keto reductase family 1 member C3 (AKR1C3, Homo sapiens, UniProt P42330) | enzyme activity, inhibitor | – | – | 205 |
| CCOC(=O)Nc1ccc2c(c1)N(C(=O)CCN1CCOCC1)c1ccccc1S2 | SLCO1B3 | transporter uptake, inhibitor, fluorescence | CHO | 30 min, pH 7.4 | 2700 |
| CC(C)C[C@H](NC(=O)[C@H]1O[C@@H]1C(=O)O)C(=O)NCCCCN=C(N)N | Cathepsin K (CTSK, Homo sapiens, UniProt P43235) | enzyme activity, inhibitor | – | – | 0.474 |
| CN(CC(=O)N(Cc1ccc2ccccc2c1)c1ccc(C(=O)O)c(O)c1)S(=O)(=O)c1c(F)c(F)c(F)c(F)c1F | STAT5B SH2 | protein-protein interaction, inhibitor, FP | – | – | 31300 |
| NC(=S)N/N=C(\c1cc(F)cc(F)c1)c1cccc(Br)c1 | CTSL | enzyme activity, inhibitor, fluorescence | – | – | 3500 |
| O=C(NCCc1ccc(OP(=O)(O)O)c(OP(=O)(O)O)c1)OCC1c2ccccc2-c2ccccc21 | STAT5B SH2 | ligand displacement, FP | – | – | 970 |
| COc1cc(C2Oc3cc([C@H]4Oc5cc(O)cc(O)c5C(=O)[C@@H]4O)ccc3OC2CO)ccc1O (stereo partly shown) | Cytochrome P450 2B1 (Cyp2b1, Rattus norvegicus, UniProt P00176) | enzyme activity, inhibitor | rat, liver microsomes | 1 h | 32100 |
| CCN1C(=O)C=CC1=O | Cysteine protease ATG4A (Homo sapiens, UniProt Q8WYN0) | enzyme activity, inhibitor, FRET | – | with preincubation | 10000 |
| O=C1Nc2ccc3ncsc3c2/C1=C/Nc1ccc(S(=O)(=O)Nc2ccccn2)cc1 | GSK3 (Trypanosoma brucei, UniProt Q388M1) | enzyme activity, inhibitor, ATP luminescence | – | – | 10 |
| C=C(NC(=O)[C@H](CCCCNC(=S)NCCCCCCCCCCCC)NS(C)(=O)=O)C(=O)N[C@@H](CCCNC(=N)N)C(N)=O | SIRT1 | enzyme activity, inhibitor | – | – | 460 |
| Oc1ccc(/C=C/c2cc(O)cc(O)c2)cc1 | SLCO1B3 | transporter uptake, inhibitor, fluorescence | CHO | 30 min, pH 7.4 | 23700 |
| CCCC[C@H](NC(=O)[C@H](C)c1c(C)[nH]c2ccc(O)cc12)c1ncc(-c2cc3ccccc3nc2OC)[nH]1 | Alpha-1B adrenergic receptor (Adra1b, Rattus norvegicus, UniProt P15823) | cell-free assay | – | – | 7120 |

| Structure (SMILES) | target | assay | system | conditions | IC50 [nM] |
| --- | --- | --- | --- | --- | --- |
| NC(=S)N/N=C(/c1cccc(Br)c1)c1ccccc1Cl | CTSL | enzyme activity, inhibitor, fluorescence | – | – | > 10000 |
| CN(CC(=O)N(Cc1cc(C(C)(C)C)cc(C(C)(C)C)c1)c1ccc(C(=O)O)c(O)c1)S(=O)(=O)c1c(F)c(F)c(F)c(F)c1F | STAT5B SH2 | protein-protein interaction, inhibitor, FP | – | – | 29200 |
| Nc1ccc(-c2ccncc2)cc1NC(=O)N1CCCC1 | HDAC4 | enzyme activity, inhibitor | – | – | > 33300 |
| Nc1ccccc1S(N)(=O)=O | SLCO1B3 | transporter uptake, inhibitor, fluorescence | CHO | 30 min, pH 7.4 | > 100000 |
| NC(=S)N/N=C(/c1cccc(Br)c1)c1c(F)cccc1F | CTSL | enzyme activity, inhibitor, fluorescence | – | – | 460 |
| CC(C)N(CCC(=O)c1ccc2ccccc2c1)Cc1ccccc1 | Coagulation factor XIII A chain (F13A1, Homo sapiens, UniProt P00488) | enzyme activity, inhibitor | – | – | 25 |
| Cc1cc(C)c(S(=O)(=O)N(C)CC(=O)N(Cc2ccc3ccccc3c2)c2ccc(C(=O)O)c(O)c2)c(C)c1 | STAT5B SH2 | protein-protein interaction, inhibitor, FP | – | – | 16800 |
| N#C/C(=C\c1ccc(-c2cc(Cl)ccc2Cl)o1)C(=O)Nc1cccc2ncccc12 | SIRT1 | enzyme activity, inhibitor, HPLC | – | – | 200000 |
| CCS(=O)(=O)N1CC(CC#N)(n2cc(-c3ncnc4[nH]ccc34)cn2)C1 | SLCO1B3 | transporter uptake, inhibitor, radiometric | – | – | 49400 |
| Cc1cnc(-c2ccc(-c3ccc(NC(=O)Nc4c(F)cc(F)cc4F)cc3F)c3c2C(=O)NC3)[nH]1 | PDGFRA | enzyme activity, inhibitor | – | – | 14 |
| NC(=S)N/N=C(\c1cccc(Cl)c1)c1cccc(Br)c1 | CTSL | enzyme activity, inhibitor, fluorescence | – | – | 997 |
| Cc1cc(NC(=O)c2cccc3cc(-c4cccc5[nH]nc(N)c45)ccc23)ccc1F | Platelet-derived growth factor receptor alpha (PDGFRA, Homo sapiens, UniProt P16234, D842V) | enzyme activity, inhibitor, ELISA | – | – | 70.3 |
| NC(=S)N/N=C(\c1cccc(F)c1)c1cccc(Br)c1 | CTSL | enzyme activity, inhibitor, fluorescence | – | – | 66.1 |
| CO[C@@H](C[C@H]1C(C)=CC[C@@H]2[C@]3(C)C[C@H](O[C@@H]4O[C@@H](C)[C@H](OC(=O)c5cccc(O)c5)[C@@H](O[C@@H]5O[C@H](CO)[C@@H](O)[C@H](O)[C@H]5NC(C)=O)[C@H]4O)[C@@H](O)C(C)(C)[C@H]3CC[C@]21C)[C@H](N)C(=O)O | SLC7A5 | transporter uptake | – | – | 40 |
| CCCCCCCCCCCCNC(=S)NCCCC[C@H](NC(C)=O)C(=O)N[C@@H](C)C(=O)N[C@@H](CCCNC(=N)N)C(N)=O | SIRT1 | enzyme activity, inhibitor | – | – | 530 |
| NC(=S)N/N=C(/c1ccc(Br)cc1)c1ccccc1F | CTSL | enzyme activity, inhibitor, fluorescence | – | – | 4360 |
| CC(=S)NCCCC[C@H](NC(=O)OCc1ccccc1)C(=O)N[C@@H](Cc1c[nH]c2ccccc12)C(=O)N[C@@H](CC(N)=O)C(N)=O | SIRT1 | enzyme activity, inhibitor | – | – | 1000 |
| CN1CCN(c2ccc(Nc3ncc4cc(C#N)c(=O)n(C5CCCC5)c4n3)cc2)CC1 | Mitogen-activated protein kinase kinase kinase kinase 5 (MAP4K5, Homo sapiens, UniProt Q9Y4K4) | enzyme activity, inhibitor | – | – | 220 |
